Assay results taken from PubChem BioAssay.
Calls of active or inactive are those of the source.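 The calls were made as follows, unless noted: active = NADPH fluorescence slope more negative than the mean of all samples by about 3 SD, 99.7% confidence; inactive = the rest.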

Tests used:
[1] = inhibitors of TNFa-induced NFkB p65 translocation, primary screen, imaging, HUVEC, MLSMR starter and 10KST1 sets (AID 438;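 active = inhibition above 20% together with a positive visual image hit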;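 also: compound added about 3h40 before a 20 min TNFalpha stimulation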;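 as to inhibition: signal is the nuclear over cytoplasmic p65 intensity ratio per well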); settings: HUVEC TNFa-induced p65 nuclear translocation; cell count: measured here: nuclei count (cytotoxicity indicator), at 2.08 µM; inhibition: at 2 µM, stronger effect = higher value, 0% TNFa-plus-vehicle, 100% no-TNFa wells
[2] = endothelial E-selectin expression blockers – imaging, HUVEC, immunofluorescence, MLSMR starter and 10KST1 sets, primary screen (AID 487;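 active = visually confirmed hit in the image check and inhibition above 20%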;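 as to inhibition: signal is fraction of cell area covered by stained E-selectin grains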;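 as to nuclei count: 100% = median nuclei count of all wells on the same plate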); settings: HUVEC TNFalpha-induced E-selectin immunofluorescence imaging, at 2 µM; inhibition: stronger effect = higher value; nuclei count: measured here: cell number, toxicity
[3] = Primary imaging screen for DUSP6 inhibitors that restore phospho-Erk in transfected HeLa cells, chemical complementation (AID 609;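 active = compounds giving at least 50% inhibition in the cell-based MKP-3 phosphatase rescue imaging test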;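 as to inhibition: phospho-Erk level distribution per well compared with pooled transfected vehicle control wells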); settings: HeLa MKP-3 transfected, phospho-Erk imaging KS statistic, at 10 µM, cells stimulated with TPA for 15 min
[4] = target: Dual specificity protein phosphatase 6 (Homo sapiens) (UniProt Q16828); assay: as above; settings: HeLa MKP-3 transfected, phospho-Erk imaging KS statistic; at 10 µM; stronger effect = higher value; cells stimulated with TPA for 15 min
[5] = target: Voltage-gated potassium channel subunit beta-2 (Rattus norvegicus) (UniProt P62483); assay: inhibitors of rat Kvbeta2 reductase activity – biochemical, NADPH fluorescence, primary screen (AID 622;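 active = fluorescence slope higher than the sample average by over 3 SD, cut at about -0.22 in these data, passing the limit was not always enough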;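 also: slope of raw intensity against log time taken from 70 to 1610 s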); settings: recombinant KvBeta, 4-cyanobenzaldehyde reduction, at 10 µM, stronger effect = higher value
[6] = target: Voltage-gated potassium channel subunit beta-2 (Rattus norvegicus) (UniProt P62483); assay: enhancers of rat Kvbeta2 NADPH turnover – biochemical, NADPH fluorescence, primary screen (AID 623); settings: Recombinant KvBeta, NADPH fluorescence decrease slope, 10 min; at 10 µM; stronger effect = lower value;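 also: fluorescence intensity change per second fitted from 20 to 320 s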
[7] = target: Muscarinic acetylcholine receptor M4 (Homo sapiens) (UniProt P08173); assay: M4-linked GIRK flux change, two-sided – cell-based, HEK293 M4/GIRK, thallium flux, BTC-AM, M4 allosteric agonist project, primary screen (AID 625;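 active = fluorescence slope after compound addition differing from the mean of all tested samples at 99.7% confidence, mostly higher but some lower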;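 also: thallium influx through GIRK channels coupled to M4 in HEK293 cells with BTC-AM dye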); settings: at 10 µM, actives lie on both sides
Procedure, shortened: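 Material: M4/GIRK1/GIRK2 stable HEK293 cell line. Medium: pH 7.3 thallium assay buffer. Dosing: single compound concentration, 10 µM final. Schedule: 1 h dye loading, 2 min kinetic read. Measured by: kinetic fluorescence with BTC-AM dye. Read-out: post-addition slope, 15–24 s, of baseline-normalized fluorescence. Benchmarks: carbachol and DMSO controls.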

[8] = inhibitors of larval lipid processing in zebrafish, primary screen, whole organism, PED6 fluorescence, gall bladder and intestine (AID 686;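 active = a full or partial loss of lipid-probe fluorescence in the fish gall bladder, intestine or both, judged by eye; inactive = no fluorescence loss, or compound toxic to the fish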;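 also: larvae 5 to 7 days old with five fish per well; signal comes from phospholipase A2 cleavage of quenched PED6 carried via bile; overnight exposure to compound and PED6 before scoring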); settings: Zebrafish larvae PED6 lipid processing, fluorescence scoring; screened at 20 µM (by protocol)
Procedure, shortened: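 System: live zebrafish larvae aged 5-7 days, whole organism; measure: graded gall bladder and intestinal fluorescence inhibition per well; incubation: overnight exposure; reagent: ingested quenched lipid PED6 at 100 nM; signal: By-eye fluorescence microscopy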

[9] = loss of swimming-algae plug formation – whole organism, Chlamydomonas reinhardtii, WT vs cilia-less mutant, absorbance, 96-well, primary screen (AID 463189;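 active = inhibition at or above 50% relative to wild type and mutant plate controls; inactive = inhibition below 50%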;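 also: 0% = wild type cc124 cells in DMSO and 100% = ciliumless bld1 mutant cells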); settings: Chlamydomonas reinhardtii gravitaxis, OD600 absorbance, 2 days; at 10 µM; stronger effect = higher value
[10] = measured here: cell density z-score
[11] = measured here: nuclear c-Myc green intensity z-score
[12] = measured here: nuclear pErk red intensity z-score, stronger effect = higher value

Sequence of Voltage-gated potassium channel subunit beta-2 (Rattus norvegicus) (P62483 whole entry, looked up): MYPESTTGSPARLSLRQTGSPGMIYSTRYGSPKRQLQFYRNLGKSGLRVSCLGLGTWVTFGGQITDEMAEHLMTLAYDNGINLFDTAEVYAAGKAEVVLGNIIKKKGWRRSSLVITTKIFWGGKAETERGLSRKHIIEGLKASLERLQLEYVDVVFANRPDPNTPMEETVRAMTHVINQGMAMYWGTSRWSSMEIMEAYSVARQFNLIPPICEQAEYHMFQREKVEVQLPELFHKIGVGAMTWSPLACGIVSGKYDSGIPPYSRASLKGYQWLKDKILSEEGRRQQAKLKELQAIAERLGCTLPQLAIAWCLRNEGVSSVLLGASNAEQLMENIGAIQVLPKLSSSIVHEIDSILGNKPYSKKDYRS
Sequence of Muscarinic acetylcholine receptor M4 (Homo sapiens) (P08173 whole entry, looked up): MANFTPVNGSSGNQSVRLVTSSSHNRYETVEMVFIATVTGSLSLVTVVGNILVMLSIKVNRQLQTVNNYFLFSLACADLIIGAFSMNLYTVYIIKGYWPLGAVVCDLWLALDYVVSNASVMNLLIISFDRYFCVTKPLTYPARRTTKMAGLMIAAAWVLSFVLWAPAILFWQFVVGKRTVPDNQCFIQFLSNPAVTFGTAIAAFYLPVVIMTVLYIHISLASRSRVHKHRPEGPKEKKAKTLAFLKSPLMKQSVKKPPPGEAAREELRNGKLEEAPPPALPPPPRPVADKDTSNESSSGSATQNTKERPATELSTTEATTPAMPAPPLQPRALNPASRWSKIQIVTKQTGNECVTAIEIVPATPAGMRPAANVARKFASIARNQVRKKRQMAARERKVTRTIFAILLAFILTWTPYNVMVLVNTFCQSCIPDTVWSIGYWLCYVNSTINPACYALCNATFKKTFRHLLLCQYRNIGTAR
Sequence of Dual specificity protein phosphatase 6 (Homo sapiens) (Q16828 whole entry, looked up): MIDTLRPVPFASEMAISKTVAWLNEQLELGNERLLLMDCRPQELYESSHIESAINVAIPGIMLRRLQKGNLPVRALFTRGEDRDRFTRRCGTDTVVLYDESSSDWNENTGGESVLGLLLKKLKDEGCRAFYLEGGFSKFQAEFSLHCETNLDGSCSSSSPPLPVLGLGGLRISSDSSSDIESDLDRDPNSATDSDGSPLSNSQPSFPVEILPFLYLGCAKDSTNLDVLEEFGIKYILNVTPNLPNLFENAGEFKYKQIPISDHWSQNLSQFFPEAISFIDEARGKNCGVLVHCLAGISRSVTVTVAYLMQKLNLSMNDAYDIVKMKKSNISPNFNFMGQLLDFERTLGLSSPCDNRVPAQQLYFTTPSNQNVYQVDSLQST

| Compound | cell count [1] | inhibition [1] | inhibition [2] | nuclei count [2] | z-score [3, 10] | z-score [3, 11] | z-score [3, 12] | inhibition [4] | fluorescence slope [5] | NADPH fluorescence slope [6] | fluorescence slope [7] | outcome [8] | inhibition [9] |
| --- | --- | --- | --- | --- | --- | --- | --- | --- | --- | --- | --- | --- | --- |
| CC(C)c1nc(N2CCOCC2)c(C#N)c2c1COC(C)(C)C2 | 535 | -5.2% (inactive) | -79.8% (inactive) | 110% | 0.188 | -0.524 | -1.28 | -9.53% (inactive) | -0.424 (inactive) | 4.6e-06 (inactive) | 0.00516 (inactive) | inactive | -30% (inactive) |
| CCOC(=O)NC(Nc1sc2c(c1C(=O)OC)CCN(C)C2)(C(F)(F)F)C(F)(F)F | 614 | 3.1% (inactive) | -20.8% (inactive) | 89.6% | 0.751 | -0.407 | -0.601 | 16.5% (inactive) | -0.501 (inactive) | -3.3e-05 (inactive) | 0.00619 (inactive) | inactive | 36.6% (inactive) |
| CCOC(=O)C(C)Oc1ccc2c(C)cc(=O)oc2c1C(C)=O (stereo unspecified) | 708 | 3.9% (inactive) | -13.3% (inactive) | 198% | -0.905 | 0.873 | 1.56 | 1.98% (inactive) | -0.459 (inactive) | -4.7e-05 (inactive) | 0.00606 (inactive) | inactive | 3.24% (inactive) |
| N#Cc1c2c(c(-c3ccco3)[nH]c1=O)CCCC2 | 576 | -5% (inactive) | -60.2% (inactive) | 152% | -0.652 | 0.857 | 0.409 | -5.81% (inactive) | -0.435 (inactive) | -0.000117 (inactive) | 0.00432 (inactive) | inactive | 17% (inactive) |
| Cc1nc(NCCCO)c(C#N)c2c1COC(C)(C)C2 | 588 | -3.1% (inactive) | -70% (inactive) | 142% | -0.306 | -0.435 | -0.462 | 12.8% (inactive) | -0.432 (inactive) | -9.1e-05 (inactive) | 0.00443 (inactive) | inactive | 24% (inactive) |
| Cc1ccc(Cn2ncc3c(N4CCOCC4)ncnc32)cc1 | 551 | -1.3% (inactive) | -9.4% (inactive) | 152% | 0.711 | -0.178 | 0.142 | 7.93% (inactive) | -0.363 (inactive) | -3.8e-05 (inactive) | 0.00641 (inactive) | inactive | -4.03% (inactive) |
| CC1(C)Cc2c(sc3ncn4nc(-c5ccco5)nc4c23)CO1 | 629 | 6.6% (inactive) | -31.6% (inactive) | 112% | -0.299 | 0.915 | -1.17 | -7.67% (inactive) | -0.432 (inactive) | -4.1e-05 (inactive) | 0.00512 (inactive) | inactive | 16.9% (inactive) |
| CC(C)Sc1nnc2n(CCc3ccccc3)c(=O)c3c4c(sc3n12)COC(C)(C)C4 | 532 | -8% (inactive) | -61.3% (inactive) | 139% | 0.633 | -0.0361 | -0.58 | 7.93% (inactive) | -0.435 (inactive) | -2.4e-05 (inactive) | 0.00702 (inactive) | inactive | 19% (inactive) |
| CCCCOc1ccccc1C(=O)NCCCCCC(=O)O | 375 | -2.6% (inactive) | -80.5% (inactive) | 150% | 1.24 | -0.608 | 1.41 | -0.584% (inactive) | -0.462 (inactive) | -0.000119 (inactive) | 0.00571 (inactive) | inactive | 19.6% (inactive) |
| Cc1cc(=O)oc(C)c1C(=O)NC1CC(C)(C)NC(C)(C)C1 | 688 | -8.3% (inactive) | -70.2% (inactive) | 160% | -0.541 | 0.659 | 0.228 | -10.1% (inactive) | -0.463 (inactive) | -1.7e-05 (inactive) | 0.00552 (inactive) | inactive | 6.56% (inactive) |
| COC(=O)CSc1nnc(C)c(=O)[nH]1 | 609 | -15.3% (inactive) | -317% (inactive) | 138% | 0.155 | 1.52 | -3.1 | -7.86% (inactive) | -0.484 (inactive) | -7.4e-05 (inactive) | 0.00545 (inactive) | inactive | -3.96% (inactive) |
| COc1ccccc1NC(=O)CSc1nnc(-c2ccc(NC(C)=O)cc2)n1C | 661 | -6% (inactive) | -36.2% (inactive) | 198% | -0.0402 | -0.306 | 0.506 | 12.8% (inactive) | -0.46 (inactive) | -0.000106 (inactive) | 0.00538 (inactive) | inactive | -1.17% (inactive) |
| CC1(C)Cc2c(C#N)c(N3CCN(C(=O)c4ccccc4)CC3)nc(-c3ccco3)c2CS1 | 640 | -9% (inactive) | -74.3% (inactive) | 156% | 0.833 | 0.824 | -0.638 | 19.1% (inactive) | -0.401 (inactive) | -2.5e-05 (inactive) | 0.0059 (inactive) | inactive | 7.79% (inactive) |
| CSc1nc(C)c2c(c1C#N)CCCC2 | 507 | -9.7% (inactive) | -266% (inactive) | 148% | -0.174 | -0.19 | -1.41 | 1.04% (inactive) | -0.455 (inactive) | -3.8e-05 (inactive) | 0.00451 (inactive) | inactive | 10.6% (inactive) |
| CCc1[nH]c(=O)c(C#N)c2c1CCCC2 | 388 | -8.1% (inactive) | -57.4% (inactive) | 173% | -0.973 | 0.856 | 2.79 | -12.6% (inactive) | -0.495 (inactive) | -0.000126 (inactive) | 0.00393 (inactive) | inactive | 26.8% (inactive) |
| Cc1cc(N2C(=O)C(=O)/C(=C(/O)c3ccc(F)cc3)C2c2cccc(Br)c2)no1 (stereo unspecified) | 478 | 2.6% (inactive) | 2.7% (inactive) | 145% | 0.015 | 0.305 | 1.03 | 1.04% (inactive) | -0.439 (inactive) | -4.6e-05 (inactive) | 0.00551 (inactive) | inactive | 15.6% (inactive) |
| N#C/C(C(=O)NCc1ccco1)=C1/SC(Cc2ccc(Cl)cc2)C(=O)N1c1ccccc1 (stereo unspecified) | 633 | -0.2% (inactive) | -35.3% (inactive) | 104% | 0.196 | -0.248 | -0.52 | -9.53% (inactive) | -0.428 (inactive) | -5.4e-05 (inactive) | 0.00683 (inactive) | inactive | 2.21% (inactive) |
| O=C(O)CSCC(=O)Nc1ccc(S(=O)(=O)N2CCCCC2)cc1 | 500 | -7.8% (inactive) | -62% (inactive) | 162% | 0.13 | -1.22 | 0.192 | -3.95% (inactive) | -0.424 (inactive) | -3.2e-05 (inactive) | 0.00479 (inactive) | inactive | -4.71% (inactive) |
| CCCC1CC(=O)OC1(C)C(=O)CSc1n[nH]c(-c2ccccc2)n1 (stereo unspecified) | 686 | -3.7% (inactive) | -35.6% (inactive) | 142% | 0.882 | 0.0839 | -0.223 | -9.66% (inactive) | -0.472 (inactive) | -1.5e-05 (inactive) | 0.00594 (inactive) | active; no signal in intestine only | -3.69% (inactive) |
| CCCC(CCC(=O)Nc1ccc(C(=O)OC)cc1)C(=O)O (stereo unspecified) | 402 | -5.3% (inactive) | -85.5% (inactive) | 145% | 0.89 | -1.82 | 0.0137 | 26.5% (inactive) | -0.445 (inactive) | -8.7e-05 (inactive) | 0.00528 (inactive) | inactive | -1.65% (inactive) |
| COc1ccc(N2CC(=O)N(c3ccc(OC)c(OC)c3)CC2=O)cc1OC | 400 | -5.7% (inactive) | -94.2% (inactive) | 142% | -0.173 | -2.28 | 1.66 | 3.42% (inactive) | -0.477 (inactive) | -5.2e-05 (inactive) | 0.00438 (inactive) | inactive | 18.5% (inactive) |
| CCOC(=O)c1[nH]c2ccc(OC)cc2c1NC(=O)CCN1CCc2ccccc2C1 | 515 | -5.3% (inactive) | -124% (inactive) | 136% | -0.0545 | -2.02 | 1.46 | 3.42% (inactive) | -0.323 (inactive) | -3.8e-05 (inactive) | 0.00491 (inactive) | inactive | -5.17% (inactive) |
| CC1(C)Cc2c(C#N)c(SCCOc3ccccc3)nc(N3CCOCC3)c2CO1 | 387 | -7.4% (inactive) | -56.3% (inactive) | 82.1% | -1.25 | 1.29 | 1.84 | 5.42% (inactive) | -0.415 (inactive) | -3.7e-05 (inactive) | 0.00791 (inactive) | inactive | 25.7% (inactive) |
| CCCCCOC(=O)C(C)c1c(C)[nH]c(=S)[nH]c1=O (stereo unspecified) | 628 | -1.4% (inactive) | -25.9% (inactive) | 158% | -0.614 | -0.028 | 2.51 | 1.04% (inactive) | -0.47 (inactive) | -8.1e-05 (inactive) | 0.00582 (inactive) | inactive | -3.91% (inactive) |
| O=C1CCC(=O)N1c1nc2n(n1)C(c1ccccc1)C=C(c1ccc(Br)cc1)N2 (stereo unspecified) | 369 | 3% (inactive) | -50% (inactive) | 71.6% | 0.246 | -0.538 | -1.14 | 3.56% (inactive) | -0.374 (inactive) | -9.5e-05 (inactive) | 0.0047 (inactive) | inactive | 17.5% (inactive) |
| CC1(C)Cc2ccccc2-c2c1c(=O)n(-c1ccccc1)c1nnnn21 | 624 | 8.6% (inactive) | -45% (inactive) | 92.5% | 0.648 | -0.29 | -0.398 | 4.72% (inactive) | -0.51 (inactive) | -1.7e-05 (inactive) | 0.00444 (inactive) | inactive | 13.9% (inactive) |
| CC1(C)Cc2c(C#N)c(SCC(=O)c3ccccc3)nc(N3CCOCC3)c2CS1 | 567 | -9.1% (inactive) | -119% (inactive) | 93.2% | 0.0433 | -1.53 | 0.585 | 5.42% (inactive) | -0.491 (inactive) | 1.6e-05 (inactive) | 0.00928 (inactive) | inactive | 34.2% (inactive) |
